From ChEMBL document CHEMBL1137008, “Cancer preventive agents 9. Betulinic acid derivatives as potent cancer chemopreventive agents” (Bioorg Med Chem Lett, 2009)

Tests used:
[1] = Cytotoxicity against human Raji cells assessed as cell viability at 1000 molar ratio after 48 hrs by trypan blue staining method; assay type: cell-based; settings: read-out: Activity
How it was run: (§1)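 Raji cells (EBV genome-carrying, Burkitt's lymphoma) grown in RPMI-1640 with 10% FBS; incubated 48 h at 37 °C with 4 mM n-butyric acid, 32 pM TPA and test compound in DMSO at stated compound/TPA molar ratio; viability determined by Trypan blue staining.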

Raji [2] = test: Inhibition of TPA-induced EBV-early antigen activation in human Raji cells assessed as EA induction at 500 molar ratio after 48 hrs relative to TPA; assay type: cell-based; design: scale not given: the % may be the effect or the level left; settings: human gammaherpesvirus 4
How it was run: (§2)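 Raji cells (virus non-producer, spontaneous EA activation <0.1%) incubated 48 h at 37 °C with 4 mM n-butyric acid plus 32 pM TPA and compound in DMSO; smears stained by indirect immunofluorescence with NPC patient EBV-EA-positive serum, ≥500 cells counted; EA-positive cells expressed relative to butyrate+TPA control (100%); triplicates; IC50 as mol ratio to 32 pmol TPA.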

Raji [3] = test: Inhibition of TPA-induced EBV-early antigen activation in human Raji cells assessed as EA induction at 10 molar ratio after 48 hrs relative to TPA; assay type: cell-based; design: scale not given: the % may be the effect or the level left; settings: human gammaherpesvirus 4; how it was run: as §2
[4] = Inhibition of TPA-induced EBV-early antigen activation in human Raji cells assessed as EA induction after 48 hrs relative to TPA; assay type: cell-based, human gammaherpesvirus 4; how it was run: as §2
[5] = Cytotoxicity against human Raji cells assessed as cell viability at 100 molar ratio after 48 hrs by trypan blue staining method; assay type: cell-based; settings: read-out: Activity; how it was run: as §1
Raji [6] = test: Inhibition of TPA-induced EBV-early antigen activation in human Raji cells assessed as EA induction at 1000 molar ratio after 48 hrs relative to TPA; assay type: cell-based; design: scale not given: the % may be the effect or the level left; settings: human gammaherpesvirus 4; how it was run: as §2
[7] = Cytotoxicity against human Raji cells assessed as cell viability at 10 molar ratio after 48 hrs by trypan blue staining method; assay type: cell-based; settings: read-out: Activity; how it was run: as §1
Raji [8] = test: Inhibition of TPA-induced EBV-early antigen activation in human Raji cells assessed as EA induction at 100 molar ratio after 48 hrs relative to TPA; assay type: cell-based; design: scale not given: the % may be the effect or the level left; settings: human gammaherpesvirus 4; how it was run: as §2
[9] = Cytotoxicity against human Raji cells assessed as cell viability at 500 molar ratio after 48 hrs by trypan blue staining method; assay type: cell-based; settings: read-out: Activity; how it was run: as §1

| Compound | viability at 48 h, 1000 molar ratio [1] [%] | Activity (Raji [2]) [%] | Activity (Raji [3]) [%] | IC50 [4] [molar ratio] | viability at 48 h, 100 molar ratio [5] [%] | Activity (Raji [6]) [%] | viability at 48 h, 10 molar ratio [7] [%] | Activity (Raji [8]) [%] | viability at 48 h, 500 molar ratio [9] [%] |
| --- | --- | --- | --- | --- | --- | --- | --- | --- | --- |
| C=C(C)[C@@H]1CC[C@]2(C(=O)O)CC[C@]3(C)[C@H](CC[C@@H]4[C@@]5(C)C[C@H](O)C(C)(C)[C@@H]5CC[C@]43C)[C@@H]12 | 60 | 39.2 | 100 | 475 | > 80 | 14.2 | > 80 | 79 | > 80 |
| C=C(C)[C@@H]1CC[C@]2(C(=O)O)CC[C@]3(C)[C@H](CC[C@@H]4[C@@]5(C)CC[C@H](OC(=O)C[C@@H](C)C(=O)O)C(C)(C)[C@@H]5CC[C@]43C)[C@@H]12 | 60 | 31.8 | 94.7 | 309 | > 80 | 0 | > 80 | 71.2 | > 80 |
| C=C(C)[C@@H]1CC[C@]2(C(=O)O)CC[C@]3(C)[C@H](CC[C@@H]4[C@@]5(C)CC[C@H](OC(=O)/C=C/C=C/C)C(C)(C)[C@@H]5CC[C@]43C)[C@@H]12 | 70 | 25.7 | 90.2 | 295 | > 80 | 0 | > 80 | 65.7 | > 80 |
| C=C(C)[C@@H]1CC[C@]2(C(=O)O)CC[C@]3(C)[C@H](CC[C@@H]4[C@@]5(C)CC[C@H](OC(=O)C[C@H](C)CO)C(C)(C)[C@@H]5CC[C@]43C)[C@@H]12 | 70 | 29.3 | 93.1 | 303 | > 80 | 0 | > 80 | 70.1 | > 80 |
| C=C(C)[C@@H]1CC[C@]2(C(=O)O)CC[C@]3(C)[C@H](CC[C@@H]4[C@@]5(C)[C@@H](C(=O)O)[C@H](OC(=O)CC(C)(C)C(=O)O)C(C)(C)[C@@H]5CC[C@]43C)[C@@H]12 | 60 | 35 | 93.8 | 349 | > 80 | 5.1 | > 80 | 72 | > 80 |
| C=C(C)[C@@H]1CC[C@]2(C(=O)O)CC[C@]3(C)[C@H](CC[C@@H]4[C@@]5(C)CC(=O)C(C)(C)[C@@H]5CC[C@]43C)[C@@H]12 | 60 | 36.4 | 100 | 442 | > 80 | 10.1 | > 80 | 74.3 | > 80 |
| C=C(C)[C@@H]1CC[C@]2(C(=O)O)CC[C@]3(C)[C@H](CC[C@@H]4[C@@]5(C)CC[C@H](OC(=O)CCCCCCC/C=C\CCCCCCCC)C(C)(C)[C@@H]5CC[C@]43C)[C@@H]12 | 60 | 33.7 | 92.5 | 344 | > 80 | 4.8 | > 80 | 72.4 | > 80 |
| COc1cc(/C=C/C(=O)CC(=O)/C=C/c2ccc(O)c(OC)c2)ccc1O [CURCUMIN] | 60 | 22.8 | 100 | 341 | > 80 | 0 | > 80 | 81.7 | > 80 |
| C=C(C)[C@@H]1CC[C@]2(C(=O)O)CC[C@]3(C)[C@H](CC[C@@H]4[C@@]5(C)CC[C@H](OC(=O)C[C@H](C)C(=O)O)C(C)(C)[C@@H]5CC[C@]43C)[C@@H]12 | 60 | 31.5 | 94.2 | 308 | > 80 | 0 | > 80 | 71 | > 80 |
